# Screening results from PubChem BioAssay.
# Ecoli tolC: growth inhibitors of E. coli BW25113 tolC mutant. OD615. growth inhibition, % at 10 µM (by protocol). 2.2% of 65,000 active. AID 573;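 active = growth inhibition at or above a cutoff equal to the mean over every tested compound plus 3 SD, cut at about 60% in these data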;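 also: growth measured after 20 h incubation at 37 °C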
#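 test system = E. coli BW25113 ΔtolC::kan bacteria | medium = LB with kanamycin 50 µg/mL | signal = OD at 615 nm | schedule = 37 °C, 20 h exposure | evaluation = % inhibition of E. coli growth | compound dosing = one dose of 10 µM final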
# PostGolgi yeast: growth inhibition of a yeast mutant, post-Golgi transport screen. post-Golgi transport phenotypic cell assay. inhibition, % at 10 µM. 0.9% of 98,000 active;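 also: yeast cells grown in 1536-well plates; yeast grown about 18 h at 30C before absorbance read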
# Pyk2 oligo antag: blocks oligomerization of human Pyk2 in cells; Q293 cells, Pyk2 FERM NanoBiT luminescence; active compounds read low; z-score (the deposit names both 25 µM and 10 µM); 0.83% of 99,000 active;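 active = Z-score of -3 or lower, scaled per plate to the spread of control and sample wells; inactive = z-score above -3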;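 also: negative z-score means lost luminescence so less FERM oligomerization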
# Calb biofilm kill: kills Candida albicans biofilms; inhibition, % at 6 µM; C. albicans biofilm + clotrimazole, Alamar Blue; AID 834; 0.14% of 85,000 active;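 active = inhibition above 20%; inactive = inhibition below 20%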;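 also: preformed 24 hr biofilms exposed to compound for 48 hr; 0% = biofilm without compound and 100% = blank killed by clotrimazole plus chlorhexidine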
# FAK inh: inhibitors of human focal adhesion kinase | Q05397 | biochemical FAK kinase activity assay | inhibition, %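 (tested at 7 µM)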 | 0.84% of 97,000 active | AID 727; in the data active = inhibition above about 19%;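 also: 0% = DMSO and 100% = reference compound high control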
# PostGolgi ctrl: growth of the yeast control strain, post-Golgi counter-screen; efflux-deficient yeast background strain, growth absorbance A615, 16 h; inhibition, % at 10 µM; 5% of 98,000 active
# Active calls of the source: *; x = no result given. Sampled rows, rich in hits. Any-hit rate of the full collection: about 6.9%. Rule as the data show it, unless noted: active = inhibition above about 30%; inactive = the rest.
SMILES,Ecoli tolC,PostGolgi yeast,Pyk2 oligo antag,Calb biofilm kill,FAK inh,PostGolgi ctrl
Cc1csc(SCC(=O)Nc2nc(-c3ccccc3)cs2)n1,91*,1,0.69,-3,2,15
C=C(C)CSc1nnc(-c2cccc(Cl)c2)n1N,11,15,0.92,5,2,6
CCCOC(=O)/C(C(N)=NCc1ccccc1)=C(\O)OCCC,62*,-1,-0.75,2,5,8
COc1cc([C@@H]2c3cc4c(cc3[C@H](O)[C@H]3COC(=O)[C@H]23)OCO4)cc(OC)c1OC,8,x,x,10,x,x
COc1cccc(-c2nnc3n2N=C(c2cccc(Br)c2)CS3)c1,14,-12,1.1,6,-2,4
O=C(NCc1ccco1)c1ccc2c(=O)n(Cc3ccco3)c(SCC(=O)N3CCCC3)nc2c1,11,-5,-0.35,7,9,0
CCn1c(C(=O)N2CCCC(C(=O)O)C2)cc2sccc21 (stereo unspecified),-14,x,0.35,-4,3,x
O=C(NCCCN1CCCCC1)C1(S(=O)(=O)c2ccc(Cl)cc2)CC1,-17,6,x,x,-2,3
O=C(O)c1ccc2c(c1)N(Cc1cccc(F)c1)C(=O)CS2,10,15,x,4,-3,-5
Cc1cc(C(=O)N2CCN(C/C=C/c3ccccc3)CC2)cs1,16,-2,0.01,4,0,-9
COc1ccc(-c2cc(C3CC3)nc3sc(C#N)c(N)c23)cc1,x,6,-0.31,x,5,63*
CCn1c(=O)c2c(nc3n2CCCN3CCc2ccccc2)n(C)c1=O,-4,3,0.52,x,2,12
CC(=O)Nc1ccc(NS(C)(=O)=O)cc1,x,-2,0.25,3,0,-2
CCOC(=O)Cc1nnc2c(Nc3ccccc3F)nc3nonc3n12,79*,-1,-0.22,5,-2,34*
c1coc(CNc2ncnc3nc[nH]c23)c1,-13,3,x,10,x,10
COc1ccc(N2CCN(CCCNS(=O)(=O)c3ccc4c(c3)oc(=O)n4C)CC2)cc1,-6,-7,x,4,2,32*
O=C(NC1CCN(C(=O)N2c3ccccc3Sc3ccccc32)CC1)c1ccco1,60,-5,-1.5,5,x,15
CC(c1nnc(SCn2nnc3ccccc3c2=O)n1-c1ccc(Cl)cc1)N(C)C (stereo unspecified),7,67*,0.52,2,x,18
O=C(Cn1ncc(Cl)c(Cl)c1=O)c1ccc(Cl)cc1,x,x,-0.81,3,-1,x
CCCCn1c(NC(C)=O)c(C#N)c2nc3ccccc3nc21,26,-2,-0.79,6,-1,7
Cc1ccc(C)c(C(=O)NCc2ccncc2)c1,1,35*,-0.2,0,-2,-3
O=C(OCC(=O)N1CCN(C(=O)c2ccco2)CC1)c1ccccc1O,x,-4,0.61,x,-2,1
Cc1ccc(C23CC4CC(CC(NC(=O)N5CCN(C)CC5)(C4)C2)C3)cc1,11,2,-0.12,4,5,7
O=C(O)C1CCCCC1C(=O)Nc1cccc2ccccc12 (stereo unspecified),x,x,0.67,5,-1,x
COc1ccc2c(c1)SCC(=O)N2C,x,x,1.1,9,0,x
SMILES,Ecoli tolC,PostGolgi yeast,Pyk2 oligo antag,Calb biofilm kill,FAK inh,PostGolgi ctrl
Cc1cc(C(c2ccc(C)o2)c2ccc(C)o2)c(O)c([N+](=O)[O-])c1,x,0,-1.7,78*,0,19
COc1cc(CNCc2ccccn2)ccc1OCc1ccc(Cl)cc1Cl,x,3,1.9,x,9,49*
Cc1cc(C)c2c(c1)/C(=C/C(=O)c1ccc(Br)s1)C(=O)N2,x,103*,-2.4,6,2,71*
CCCCOc1ccc(S(=O)(=O)Nc2cccnc2)cc1,13,32*,-0.85,x,-8,14
Cc1ccc(OCCC(=O)Nc2c(C)n(C)n(-c3ccccc3)c2=O)cc1,-18,-5,1.1,6,-1,3
O=C(Nc1nnc(Cc2ccccc2)s1)c1ccco1,x,-2,0.42,3,-2,19
COc1cc2oc3ccccc3c2cc1N(CC(=O)N1CCCCC1)S(=O)(=O)c1ccc(C)cc1,x,-3,0.22,x,0,43*
Cc1ccc(S(=O)(=O)Cn2nnnc2CN2CCCC3(CCCCC3)C2)cc1,76*,-3,-0.43,7,-3,23
Cc1cc(C)c(NC(=O)CSc2nc3c(c(=O)n2C)SC(C)C3)c(C)c1 (stereo unspecified),5,-2,x,6,3,31*
CC1CCCN(c2nc3c(c(=O)[nH]c(=O)n3C)n2CCSc2nc3ccccc3o2)C1 (stereo unspecified),16,2,x,11,0,0
Nc1nc(N)nc(-c2ccccn2)n1,0,-1,-0.05,x,1,1
CCN1C(=O)CC(N2CCC(C(=O)OC)CC2)C1=O (stereo unspecified),-22,4,-0.19,6,0,32*
O=C(CC1(O)C(=O)N(Cc2ccccc2Cl)c2ccccc21)c1ccco1 (stereo unspecified),34,-3,0.15,5,-2,34*
O=C(Nc1cccc2ccccc12)c1nn(C23CC4CC(CC(C4)C2)C3)cc1[N+](=O)[O-],x,47*,0.12,x,3,85*
C/C=C/Cn1c(SCCCc2ccccc2)nc2c1c(=O)[nH]c(=O)n2C,40,5,x,7,-5,41*
CNC(=S)N1CCN(c2c(F)cc3c(=O)c(C(=O)O)cn(C4CC4)c3c2OC)CC1C (stereo unspecified),x,5,0.26,-1,-2,3
O=C(c1cc(Cl)ccc1Cl)N1CCN(c2ccccn2)CC1,3,7,0.53,0,1,-9
Cc1cccc(C(=O)O/N=C(\N)c2ccc(Br)cc2)c1,x,0,1.5,3,2,3
CCOc1cc2c(cc1C(C)(C)C)NC(=O)CS2,9,2,-0.35,6,13,35*
O=C(c1ccco1)N1c2ccccc2Sc2ccccc21,49,4,-1.4,x,7,32*
CCCn1c(=S)[nH]c2cc(C(=O)N3CCc4ccccc43)ccc2c1=O,x,-2,-1.1,9,3,103*
COc1ccc(-c2cc(CCCC(=O)NCCc3cc(OC)ccc3OC)no2)cc1,8,-3,-0.61,-4,1,11
NC(N)=N/N=C/c1ccc(OCc2ccc(Cl)cc2)cc1,x,-9,-1.2,x,2,63*
O=C(O)/C(=C1/OC(=O)c2ccccc21)c1ccccc1,-14,-1,-0.23,-2,-1,9
CC(OC(=O)c1ccc2ccccc2n1)C(=O)Nc1ccc(N2CCOCC2)cc1 (stereo unspecified),-7,4,0.69,-6,3,31*
O=C(N/N=C/c1ccc(OC(=O)c2ccccc2)cc1)c1ccc(CN2CCOCC2)cc1,x,80*,-0.09,x,5,11
Brc1ccc(C2Nc3cccc4cccc(c34)N2)o1,21,0,0.03,7,2,-4
COc1ccc(-c2csc(N(CC3CCCO3)C(=O)c3ccco3)n2)cc1 (stereo unspecified),61*,18,-2.1,5,1,24
